Published values of several laboratories.
Protocols differ between the studies behind these lines.
Target: D(4) dopamine receptor (DRD4, Homo sapiens, UniProt P21917)
Method: radioligand
Sequence (P21917 1-419, as in one of the studies): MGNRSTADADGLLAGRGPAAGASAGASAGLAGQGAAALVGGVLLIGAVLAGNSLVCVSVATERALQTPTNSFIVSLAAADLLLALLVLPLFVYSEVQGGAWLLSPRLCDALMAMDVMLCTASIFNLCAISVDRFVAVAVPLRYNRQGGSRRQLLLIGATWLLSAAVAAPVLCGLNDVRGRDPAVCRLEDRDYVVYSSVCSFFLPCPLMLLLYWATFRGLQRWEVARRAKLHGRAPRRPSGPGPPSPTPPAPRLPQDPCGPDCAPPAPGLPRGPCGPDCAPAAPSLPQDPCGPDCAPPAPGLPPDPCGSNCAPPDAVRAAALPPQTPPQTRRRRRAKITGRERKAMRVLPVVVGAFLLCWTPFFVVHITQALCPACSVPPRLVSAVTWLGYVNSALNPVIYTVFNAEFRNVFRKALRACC

CCCCCCCCCCCCNCCCc1ccc([N+](=O)[O-])cc1  Ki (ligand displacement): 1.8 µM
CCCCN1CCC(COC(=O)c2ccc(N)c(OCF)c2)CC1  Ki (cell-free assay): > 10 µM
O=C1c2ccccc2CCCN1CCCCN1CCN(c2ccccn2)CC1  Ki (ligand displacement): 0.0065 µM
c1ccc(CCC2=NCCN2CCc2ccccc2)cc1  Ki (ligand displacement): 0.758 µM
Cc1ccc(OC[C@@H]2CN(CCN3CCc4ccccc43)CCO2)cn1  Ki (ligand displacement): 0.503 µM
CCCCCCCNCCCc1ccccc1  Ki (ligand displacement): 0.39 µM
Oc1cccc(CCC2=NCCN2CCc2ccccc2)c1  Ki (ligand displacement): 0.589 µM
CCOc1c(O)cc(Br)c2c1CN1CCc3cc(OCC(F)F)c(O)cc3[C@@H]1C2  Ki (cell-free assay): 2.72 µM
CCN(CC)c1ccc(C2Nc3ccc(C(=O)c4ccccc4)cc3NC3=C2C(=O)CC(C)(C)C3)cc1 (centres unmarked)  Ki (cell-free assay): 1.53 µM
Oc1ccc(CCC2=NCCN2CCc2ccccc2)cc1  Ki (ligand displacement): > 10 µM
COc1ccc2c(c1)C(=O)N(CCCN1CCN(c3ccccc3OC)CC1)C2  Ki (ligand displacement): 0.0084 µM
